Values joined by “and” are separate entries in the source; they are usually repeats but may differ in a detail not shown here. Identical values can stand only once.
Tests used:
rats [1] = settings: cited from earlier work
rats [2] = settings: cited from earlier work; remark: listed apart in the source
human CB2 receptor = human CB2 receptor (Homo sapiens, UniProt P34972); assay: CB2 calcium mobilization assay, antagonist screen at 10 μM; format: cell-based; settings: read-out: CB2 % Inhibition of CP55,940, compound at 10 μM; percent inhibition of CP55,940 EC80 (100 nM); mean ± SEM, at least two independent experiments in duplicate
Chain of human CB2 receptor (P34972 whole entry): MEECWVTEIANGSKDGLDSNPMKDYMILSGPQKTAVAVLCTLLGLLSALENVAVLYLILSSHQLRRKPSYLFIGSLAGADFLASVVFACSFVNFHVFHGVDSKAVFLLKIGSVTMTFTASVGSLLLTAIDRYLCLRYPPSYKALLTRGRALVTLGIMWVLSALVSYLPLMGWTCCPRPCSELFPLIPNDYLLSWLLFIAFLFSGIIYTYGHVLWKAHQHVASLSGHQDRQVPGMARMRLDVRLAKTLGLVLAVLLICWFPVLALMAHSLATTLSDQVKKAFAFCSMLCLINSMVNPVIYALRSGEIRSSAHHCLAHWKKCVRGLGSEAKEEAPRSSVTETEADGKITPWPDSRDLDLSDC

over forty GPCRs = settings: including GPCRs commonly involved in drug addictions; cited from earlier work
human CB1 receptor [3] = biological target: T1, human CB1 receptor (Homo sapiens, UniProt P21554); assay: CB1 calcium mobilization assay, modulation experiments; format: cell-based; settings: Figure 2
T1 sequence (P21554 whole entry): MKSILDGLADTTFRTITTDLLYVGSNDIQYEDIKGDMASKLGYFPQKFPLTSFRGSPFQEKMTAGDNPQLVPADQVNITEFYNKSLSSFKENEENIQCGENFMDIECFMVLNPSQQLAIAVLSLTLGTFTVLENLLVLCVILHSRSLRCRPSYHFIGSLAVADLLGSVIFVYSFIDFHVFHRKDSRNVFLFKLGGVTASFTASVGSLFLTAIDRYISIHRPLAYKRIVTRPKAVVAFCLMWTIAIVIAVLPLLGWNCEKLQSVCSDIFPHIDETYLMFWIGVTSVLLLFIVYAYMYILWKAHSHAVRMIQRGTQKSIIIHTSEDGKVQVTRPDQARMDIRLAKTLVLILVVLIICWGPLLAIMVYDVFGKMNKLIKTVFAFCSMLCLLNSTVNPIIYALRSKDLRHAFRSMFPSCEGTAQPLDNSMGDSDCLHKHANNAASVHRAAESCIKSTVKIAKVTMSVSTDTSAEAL
Summary of the method: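 CHO-RD-HGA16 cells stably expressing human CB1, plated the day before and kept overnight at 37°C, 5% CO2. Loaded with Calcium 5 dye for 45 min at 37°C in HBSS, 20 mM HEPES, 2.5 mM probenecid, pH 7.4. Pre-treated 15 min at 37°C with one test compound concentration, then serial CP55,940 dilutions added at 10 s. Fluorescence read every 1 s for 90 s.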

mice = settings: cited from earlier work
human CB1 receptor [4] = biological target: T1, human CB1 receptor; assay: CB1 calcium mobilization assay, antagonist; format: cell-based; settings: ratio of CB1 IC50 values
Summary of the method: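 CHO-RD-HGA16 cells stably expressing human CB1 were plated overnight (37°C, 5% CO2), then Calcium 5 dye-loaded for 45 min at 37°C in HBSS/20 mM HEPES/2.5 mM probenecid, pH 7.4. Test compound dilutions were pre-incubated 15 min at 37°C. CP55,940 at EC80 was added at 10 s, and fluorescence was read every 1 s for 90 s. IC50 came from three-parameter logistic fits; at least three independent experiments in duplicate.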

inhibition at 10 µM (human CB2 receptor) [%] | SMILES | other results
-16.4 ± 1.8 | CCc1c(C(=O)NCCc2ccc(N3CCCCC3)cc2)[nH]c2ccc(Cl)cc12 [Compound 1, Org27569] | Effect in catalepsy and antinociception (rats [1]): negative results; Effect on hypothermic effects of CB1 receptor agonists CP55940 and anandamide (rats [1]): attenuated the hypothermic effects; Cue- and drug-induced reinstatement of cocaine- and methamphetamine-seeking behavior (rats [2]): dose-related attenuation; Pharmacological selectivity against over forty GPCRs (over forty GPCRs): high pharmacological selectivity; Effect on Emax of agonist CP55,940 (human CB1 receptor [3]): dose-dependently decreased the Emax; Anorectic effect, mechanism (mice): anorectic effect through non-CB1 specific mechanisms; Effect on CB1 agonist-induced effects (antinociception, catalepsy, hypothermia) (mice): did not enhance or block
-33.1 ± 16.3 | CCc1c(C(=O)NCCc2ccc(N3CCCCC3)cc2)[nH]c2ccc(F)cc12 [Compound 46, 5-Fluoro-3-ethyl-N-{2-[4-(piperidin-1-yl)phenyl]ethyl}-1H-indole-2-carboxamide] | –
-28 ± 25.9 | CCc1c(C(=O)N2CCN(c3ccccc3)CC2)[nH]c2ccc(Cl)cc12 [Compound 36, 5-Chloro-3-ethyl-2-(4-phenylpiperazine-1-carbonyl)-1H-indole] | –
-31.1 ± 18.8 | CCc1c(C(=O)N2CCN(c3ccc(Cl)cc3)CC2)[nH]c2ccc(Cl)cc12 [Compound 37, 5-Chloro-2-[4-(4-chlorophenyl)piperazine-1-carbonyl]-3-ethyl-1H-indole] | –
-11.2 ± 19.6 | CCc1c(C(=O)NCCc2ccc(OC)cc2)[nH]c2ccc(Cl)cc12 [Compound 26, 5-Chloro-N-[2-(4-methoxyphenyl)ethyl]-3-ethyl-1H-indole-2-carboxamide] | –

Further lines, the molecule ahead of its results:

SMILES | inhibition at 10 µM (human CB2 receptor) [%] | other results
CCN(CC)c1ccc(CCNC(=O)c2cc3cc(Cl)ccc3[nH]2)cc1 [Compound 45, 5-Chloro-N-{2-[4-(diethylamino)phenyl]ethyl}-1H-indole-2-carboxamide] | – | Effect on Emax of agonist CP55,940 (human CB1 receptor [3]): dose-dependently decreased the Emax; fold more potent than compound 1 (CB1 IC50) (human CB1 receptor [4]): ~10 fold; fold more potent than compound 3 (CB1 IC50) (human CB1 receptor [4]): ~ 2.5 fold and 2.5 fold; fold more potent than compound 17 (CB1 IC50) (human CB1 receptor [4]): 6 fold
CCCN(CCC)c1ccc(CCNC(=O)c2[nH]c3ccc(Cl)cc3c2CC)cc1 [Compound 18, 5-Chloro-N-{2-[4-(dipropylamino)phenyl]ethyl}-3-ethyl-1H-indole-2-carboxamide] | -37.4 ± 6.8 | –
CCN(CC)c1ccc(CCNC(=O)c2[nH]c3ccc(F)cc3c2C)cc1 [Compound 43, 5-Fluoro-N-{2-[4-(diethylamino)phenyl]ethyl}-3-methyl-1H-indole-2-carboxamide] | -21.8 ± 6.5 | –
CCc1c(C(=O)NCCc2ccc(N(CC)CC)cc2)[nH]c2ccc(F)cc12 [Compound 42, 5-Fluoro-N-{2-[4-(diethylamino)phenyl]ethyl}-3-ethyl-1H-indole-2-carboxamide] | -25.7 ± 10.7 | –
CCCCCCNc1ccc(CCNC(=O)c2[nH]c3ccc(Cl)cc3c2CC)cc1 [Compound 19, 5-Chloro-N-{2-[4-(hexylamino)phenyl]ethyl}-3-ethyl-1H-indole-2-carboxamide] | -35 ± 4.6 | –
CCN(CC)c1ccc(CCNC(=O)c2cc3cc(F)ccc3[nH]2)cc1 [Compound 44, 5-Fluoro-N-{2-[4-(diethylamino)phenyl]ethyl}-1H-indole-2-carboxamide] | -23.8 ± 5.2 | –
CCc1c(C(=O)NCCc2ccc(N(CC)CC)cc2)[nH]c2ccc(Cl)cc12 [Compound 17, 5-Chloro-N-{2-[4-(diethylamino)phenyl]ethyl}-3-ethyl-1H-indole-2-carboxamide] | – | fold more potent than compound 1 (CB1 IC50) (human CB1 receptor [4]): 2 fold
CCc1c(C(=O)NCCc2ccc(N(C)C)cc2)[nH]c2ccc(F)cc12 [Compound 3, Org27759, reference compound] | -20.4 ± 2.4 | Effect on Emax of agonist CP55,940 (human CB1 receptor [3]): dose-dependently decreased the Emax
CCc1c(C(=O)NCCc2ccc(C(C)(C)C)cc2)[nH]c2ccc(Cl)cc12 [Compound 27, 5-Chloro-N-[2-(4-tert-butylphenyl)ethyl]-3-ethyl-1H-indole-2-carboxamide] | -18 ± 35.4 | –
CCc1c(C(=O)NCCc2ccc(N(C)C)cc2)[nH]c2ccc(Cl)cc12 [Compound 16, 5-Chloro-N-{2-[4-(dimethylamino)phenyl]ethyl}-3-ethyl-1H-indole-2-carboxamide] | -12.7 ± 2.8 | –
CCc1c(C(=O)Nc2cccc(-c3cccc(N(C)C)n3)c2)[nH]c2ccc(Cl)cc12 [Compound 35, 5-Chloro-N-{3-[6-(dimethylamino)pyridin-2-yl]phenyl}-3-ethyl-1H-indole-2-carboxamide] | -19.2 ± 11.5 | –
